# CHO parental Ca = counter-screen for OX1R antagonists: effect in parental CHO cells | 330,000 tested, 0.63% active | parental CHO-K1, ATP-induced calcium, Fluo-8 fluorescence | inhibition, % at 5.6 µM | AID 463079;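 active means inhibition above that plate's mean sample inhibition plus 3 SD, cut at about 26% in these data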;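 further: 0% = ATP-challenged DMSO wells and 100% = DMSO wells without ATP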
#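 material = parental CHO cells | also added = ATP as calcium-mobilizing challenge | dosing = single point at 5.6 µM | detection = intracellular calcium via Fluo-8 no-wash fluorescent dye | read-out = % inhibition | benchmarks = low control ATP plus DMSO, high control DMSO only | repeats = one well per compound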
# TAAR1 agonist = agonists of human TAAR1; 360,000 tested, 0.99% active; AID 624467; Q96RJ0; activation, % at 3 µM; CHO RD-HGA16 TAAR1, Fluo-8 calcium fluorescence; vehicle wells 0%, saturating PEA agonist 100%;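 active means activation above the mean activation of all test compounds in the run plus 3 SD, cut at about 38% in these data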
# Target sequence (Q96RJ0 whole entry, looked up): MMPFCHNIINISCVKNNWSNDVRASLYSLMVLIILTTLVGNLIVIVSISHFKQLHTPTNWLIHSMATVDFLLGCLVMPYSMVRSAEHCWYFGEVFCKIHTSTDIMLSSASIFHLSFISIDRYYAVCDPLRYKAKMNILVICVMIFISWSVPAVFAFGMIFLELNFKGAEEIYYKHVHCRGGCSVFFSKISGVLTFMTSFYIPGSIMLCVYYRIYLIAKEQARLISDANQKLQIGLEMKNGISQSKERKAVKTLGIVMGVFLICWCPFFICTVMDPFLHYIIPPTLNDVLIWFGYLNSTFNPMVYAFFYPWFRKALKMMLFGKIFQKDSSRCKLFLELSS
#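 Test system: RD-HGA16 (CHO) cells co-expressing Gα16 and hTAAR1 | Doses: Single dose, 3 µM | Schedule: 17-24 h seeding, 75 min 37 °C dye, 30 min RT | Evaluation: % activation from peak over basal fluorescence ratio, DMSO-to-PEA scaled | Technique: Kinetic Fluo-8 calcium fluorescence | Benchmarks: Low control DMSO, high control PEA (EC100)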
# OX1R antag-1 = blocks the human orexin 1 receptor; O43613; OX1R-expressing cells, FRET antagonist read-out; inhibition, % at 6.6 µM; 330,000 tested, 1.8% active; AID 485270; in the data active means inhibition mostly above about 38%, no sharp cut-off; inactive means mostly below about 40%;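 further: 0% = agonist challenge alone and 100% = reference antagonist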
# Target sequence (O43613 whole entry, looked up): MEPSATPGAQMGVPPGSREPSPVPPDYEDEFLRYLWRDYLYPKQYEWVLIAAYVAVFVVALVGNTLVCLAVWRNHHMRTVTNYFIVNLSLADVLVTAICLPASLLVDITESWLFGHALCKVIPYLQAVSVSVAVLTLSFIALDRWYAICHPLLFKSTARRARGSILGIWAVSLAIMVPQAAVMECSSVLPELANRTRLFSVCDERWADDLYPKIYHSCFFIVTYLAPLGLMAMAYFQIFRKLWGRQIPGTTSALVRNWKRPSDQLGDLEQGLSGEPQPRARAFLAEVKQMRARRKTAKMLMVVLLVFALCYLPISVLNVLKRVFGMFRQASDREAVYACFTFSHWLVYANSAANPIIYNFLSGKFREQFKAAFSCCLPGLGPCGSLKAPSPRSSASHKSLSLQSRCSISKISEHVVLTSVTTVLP
# GalR3 antag = antagonists of human GalR3; O60755; AID 651719; 360,000 tested, 0.44% active; HEK293 GalR3-CNG cAMP membrane potential fluorescence; galR3 body fused to GalR1 C-terminus; inhibition, % at 3 µM;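 active means inhibition above the screen-wide average plus 3 SD, cut at about 13% in these data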;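 further: forskolin and galanin both at EC90 stimulate the cells; cAMP rise reported by CNG channel membrane potential dye signal; 0% = forskolin plus galanin with DMSO and 100% = forskolin alone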
# TAAR1 antag = human TAAR1 antagonism; CHO RD-HGA16 TAAR1, Fluo-8 calcium fluorescence, antagonist; inhibition, % at 3 µM; 360,000 tested, 1.5% active; AID 624466;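 active means inhibition above a per-plate cutoff, the mean inhibition of test compounds on that plate plus 3 SD, cut at about 49% in these data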;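 further: 0% = DMSO plus EC80 beta-PEA response and 100% = DMSO alone without agonist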
#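 test system = CHO RD-HGA16 cells bearing hTAAR1 | replication = singlicate | controls = DMSO-only wells and EC80 β-PEA-stimulated wells | reagent = EC80 β-phenethylamine stimulus | read-out basis = percent inhibition of PEA-evoked calcium signal, max/basal emission ratio | schedule = seeding 17-24 h prior, 75-min 37 °C, 30-min RT dye loading | signal = kinetic Fluo-8 calcium fluorescence measurement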
# OX1R antag-2 = blocks the human orexin 1 receptor; O43613; CHO/OX1R cells, Fluo-8 calcium fluorescence, orexin A; inhibition, % at 5 µM; 330,000 tested, 0.43% active;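 active means inhibition above its plate's threshold, mean inhibition of all tested compounds on the plate plus 3 SD, cut at about 37% in these data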;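 further: 0% = orexin A challenge wells and 100% = SB-334867-A antagonist wells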
# TAAR1 ag conf = confirmation of human TAAR1 agonists; shares compounds with TAAR1 agonist; CHO RD-HGA16 TAAR1, Fluo-8 calcium fluorescence; scaled: DMSO 0%, maximal phenethylamine 100%; activation, % at 3 µM; 2,400 tested, 82% active; AID 651783;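 active means activation above a cutoff set at the run's mean compound activation plus 3 SD, cut at about 39% in these data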
# Ga16 nonsel ag = nonselective agonism, TAAR1 counter-screen; shares compounds with TAAR1 agonist; CHO-Ga16 parental, Fluo-8 calcium fluorescence; normalized to maximal ATP response, DMSO zero; activation, % at 3 µM; 2,400 tested, 50% active; AID 651787;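 active means activation above the run cutoff, the mean activation over all tested wells plus 3 SD, cut at about 12% in these data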;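 further: 0% = DMSO wells and 100% = maximal ATP response on the peak over basal ratio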
# TAAR1 desens = human TAAR1 agonist that also desensitizes the receptor; shares compounds with TAAR1 agonist; CHO RD-HGA16 hTAAR1, Fluo-8 calcium, beta-PEA response inhibition; inhibition, % at 3 µM; 2,400 tested, 46% active;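 active means inhibition above the run cutoff, the mean inhibition of all test compounds plus 3 SD, cut at about 49% in these data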;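 further: beta-PEA stimulus applied at its EC80; loss of beta-PEA calcium signal after compound pretreatment read as receptor desensitization; 0% = DMSO with beta-PEA at EC80 and 100% = DMSO alone without agonist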
# Ga16 nonsel ant = nonselective Ga16 antagonism, counter-screen. inhibition, % at 3 µM. CHO-Ga16 ATP-induced calcium, Fluo-8 fluorescence. 2,400 tested, 39% active. shares compounds with TAAR1 agonist;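 active means inhibition above the plate's mean compound inhibition plus 3 SD, computed per plate, cut at about 22% in these data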;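 further: 0% = EC80 ATP with DMSO and 100% = DMSO wells without ATP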
# * = called active by the depositor; / = no result shown. In the library only some 4.3% were active in any assay of this set; here they are far more common.
SMILES,CHO parental Ca,TAAR1 agonist,OX1R antag-1,GalR3 antag,TAAR1 antag,OX1R antag-2,TAAR1 ag conf,Ga16 nonsel ag,TAAR1 desens,Ga16 nonsel ant
FC(F)(F)c1ccc(-c2ccc3c(c2)CNCc2cnnn2-3)cc1,/,4.6,/,-4.8,-11.7,/,/,/,/,/
CN1CCC23c4c5ccc(O)c4O[C@@H]2[C@H](O)C=CC3C1C5 (stereo partly drawn),-1.6,1.0,10.4,-4.3,-14.7,-8.2,/,/,/,/
CC(Cc1ccccc1)N(C)CC1C(=O)C2CCC1C2 (stereo not drawn),/,56.4*,/,2.6,13.1,/,50.9*,-0.1,4.4,7.9
NC(N)=N/N=C/c1cn(-c2ccccc2)nc1-c1cccs1,-1.8,47.0*,8.5,5.7,3.8,-1.9,76.0*,7.1,35.2,12.6
O=C(CCCN1CCC2(CC1)C(=O)NCN2c1ccccc1)c1ccc(F)cc1,99.1*,153.7*,9.7,-8.7,106.0*,105.5*,131.3*,115.7*,106.5*,103.1*
Cc1nn(Cc2c(Cl)cccc2Cl)c(Cl)c1C(=O)O,5.8,2.4,6.0,-5.0,-22.0,-2.9,/,/,/,/
O=c1[nH]c(O)c(C=Nc2ccccc2[N+](=O)[O-])c(=O)[nH]1,-7.0,/,17.8,/,/,-16.9,/,/,/,/
COc1ccc2c(c1)CC1(CN2C)C(=O)NC(=O)N(CCc2ccccc2)C1=O (stereo not drawn),-15.6,3.7,10.1,-4.0,8.5,-19.0,/,/,/,/
O=C(NCCN1CCC2(CC1)C(=O)NCN2c1ccccc1)c1ccc(Cl)c(Cl)c1,/,113.2*,/,-7.8,106.1*,/,124.3*,94.8*,106.8*,102.8*
COc1ccc(CCN)cc1O,-9.4,46.9*,16.8,/,7.6,2.8,61.7*,-0.2,22.1,9.2
Cc1ccc(C(=O)NCCN2CCC3(CC2)C(=O)NCN3c2ccccc2)cc1,/,86.5*,/,-7.7,98.7*,/,52.8*,41.2*,98.2*,83.9*
COC(=O)C1=C(c2ccc(S(C)(=O)=O)cc2)C[C@@H]2CC[C@H]1N2C(=O)N1CCC(O)CC1,5.0,1.4,13.2,-4.5,-2.7,-2.3,/,/,/,/
Cc1ccc2nc(-c3ccc(CN4CCC(n5c(=O)[nH]c6ccccc65)CC4)cc3)c(-c3ccccc3)nc2c1,/,0.0,/,-7.6,42.3,/,/,/,/,/
CC(=O)N1CN2CN(C(C)=O)CC(C(=O)c3ccccc3)(C2)C1,5.2,-0.3,13.2,-1.6,1.8,-15.8,/,/,/,/
COc1ccc(C(=O)CC(c2ccc3c(c2)OCO3)c2c(O)c3ccccc3oc2=O)cc1OC (stereo not drawn),/,3.5,/,-6.4,-10.7,/,/,/,/,/
Cc1cc(Oc2ccc(C(F)(F)F)cc2[N+](=O)[O-])c2c3c(c(=O)oc2c1)CCCC3,-13.4,-0.3,5.5,4.6,-3.0,-12.8,/,/,/,/
Oc1c(Cl)c(Cl)c(Cl)c(Cl)c1Cl,-13.1,22.1,35.6,-2.4,-1.8,-16.1,/,/,/,/
CCCCOc1ccc(CCN)cc1Cl,-12.4,86.6*,-1.6,-6.6,67.3*,-5.1,98.9*,17.9*,84.1*,12.0
O=C(NCCN1CCC2(CC1)C(=O)NCN2c1ccccc1)c1ccc(OC(F)(F)F)cc1,/,53.6*,/,-2.8,96.2*,/,44.6*,40.5*,101.8*,98.3*
S=C(NCCc1ccccc1)N1Cc2ccc(Br)cc2-n2nncc2C1,/,60.5*,/,-7.1,34.4,/,38.2*,2.8,21.7,19.0
COc1ccccc1CCNCc1cc2c(cc1[N+](=O)[O-])OCO2,-16.0,/,59.0,-6.0,/,-38.6,/,3.3,/,7.2
O=C(NCCN1CCC2(CC1)C(=O)NCN2c1ccccc1)C(c1ccccc1)c1ccccc1,/,58.2*,/,-7.2,93.3*,/,32.8,23.8*,76.0*,62.4*
CCN(CC)c1ccc(/C=C2/C(=O)NC(=O)N(Cc3ccco3)C2=O)cc1,-4.7,44.9*,11.4,-4.7,20.7,-4.3,66.1*,30.0*,41.4,34.3*
CC(=O)C1CCC2C3CC(O)C4CC(O)CCC4(C)C3CCC12C (stereo not drawn),/,0.4,/,2.7,8.1,/,/,/,/,/
Cc1cccc(CCNCc2cc3ccc(C)cc3[nH]c2=O)c1,-9.7,82.8*,51.4,-14.3,70.4*,-23.2,99.7*,5.2,93.0*,-0.9
SMILES,CHO parental Ca,TAAR1 agonist,OX1R antag-1,GalR3 antag,TAAR1 antag,OX1R antag-2,TAAR1 ag conf,Ga16 nonsel ag,TAAR1 desens,Ga16 nonsel ant
CCOC(=O)CNC(=O)N1Cc2cc(-c3ccc(OC)cc3)ccc2-n2nncc2C1,/,2.7,/,-3.0,-2.2,/,/,/,/,/
O=C(NCCN1CCC2(CC1)C(=O)NCN2c1ccccc1)c1ccc(F)cc1F,/,14.5,/,-5.5,5.0,/,/,/,/,/
CC(C)[C@H]1C(=O)N2CCC[C@H]2[C@]2(O)O[C@](NC(=O)[C@@H]3C=C4c5cccc6[nH]cc(c56)C[C@H]4N(C)C3)(C(C)C)C(=O)N12,-7.6,/,25.4,/,/,-13.9,/,/,/,/
CC(C)Oc1ccc(CCN)cc1Cl,-7.0,51.7*,1.4,-3.6,-27.7,-10.2,67.5*,10.9,11.2,2.1
Brc1ccc2c(c1)C(OC1CN3CCC1CC3)c1ccccc1CS2 (stereo not drawn),9.0,33.3,11.1,-15.4,1.9,-10.1,/,/,/,/
COc1cc(O)cc2c1C(=O)OC(C)CCCC(=O)CCC/C=C\2 (stereo not drawn),-11.8,55.2*,13.8,-7.5,10.4,-10.9,30.0,26.3*,34.8,22.8*
COc1cc(C(O)CN)ccc1O (stereo not drawn),4.6,20.6,15.0,/,-8.1,0.9,/,/,/,/
CN1C[C@H](CO)C=C2c3cccc4[nH]cc(c34)C[C@H]21,-4.9,64.4*,13.5,-7.0,64.4*,-18.3,92.1*,3.0,85.0*,7.5
